Test results as given in ChEMBL document CHEMBL2040719, “Fragment-based design of symmetrical bis-benzimidazoles as selective inhibitors of the trimethoprim-resistant, type II R67 dihydrofolate reductase” (J Med Chem, 2012).
Activity calls are given as the source filed them. No cut-off for these calls is given here.

Experiments:
[1] = Inhibition of recombinant type N-terminal His6-tagged 2 R67 DHFR expressed in Escherichia coli BL21 using DHF as substrate by spectrophotometry
Outline: (§1)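 His-tagged R67 DHFR purified from E. coli by Ni affinity with an imidazole gradient. Activity followed as NADPH plus DHF depletion at 340 nm (Δε 12800 M⁻¹cm⁻¹) in 400 mM HEPES pH 7.0 with 10% final DMSO. Reactions started with 250 nM enzyme; initial rates (<10% conversion). Ki via Cheng–Prusoff with KM(NADPH) 1.6 μM, assuming competitive inhibition.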

[2] = target: T1, Dihydrofolate reductase (Homo sapiens) (UniProt P00374); assay: Inhibition of human chromosomal DHFR expressed in Escherichia coli BL21 using DHF as substrate assessed as remaining activity at 30 mM by spectrophotometry relative to control
T1 sequence (whole entry): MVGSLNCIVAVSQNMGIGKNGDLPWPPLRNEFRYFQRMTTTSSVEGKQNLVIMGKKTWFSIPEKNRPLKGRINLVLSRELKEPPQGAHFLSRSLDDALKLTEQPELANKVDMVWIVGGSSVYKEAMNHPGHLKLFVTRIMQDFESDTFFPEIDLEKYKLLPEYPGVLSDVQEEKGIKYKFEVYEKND
Outline: (§2)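 Human chromosomal DHFR overexpressed in E. coli BL21(DE3). Spectrophotometric assay at 340 nm following NADPH/DHF depletion in 50 mM potassium phosphate pH 8.0, 10% final DMSO, initial rates. Each compound was tested at its highest concentration allowed by solubility and absorbance; activity reported relative to the uninhibited control.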

[3] = target: T1, Dihydrofolate reductase (Homo sapiens); assay: Inhibition of human chromosomal DHFR expressed in Escherichia coli BL21 using DHF as substrate assessed as remaining activity at 1 mM by spectrophotometry relative to control; outline: as §2
[4] = Cytotoxicity against mouse 3T6 cells after 72 hrs by MTT assay; type: cell-based
Outline: (§3)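 Mouse 3T6 embryonic fibroblasts in DMEM + 10% heat-inactivated FBS, 37 °C, 5% CO2, seeded at 5×10³ cells/well. Eight dilutions 0.05–200 μM from DMSO, medium with compound renewed at 24 h, 48 h further incubation. MTT 3 h, read at 540 nm with 690 nm reference. Triplicates; % inhibition versus blank-corrected solvent controls; IC50 from the plot.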

[5] = Inhibition of Escherichia coli R67 DHFR; outline: as §1
[6] = target: T1, Dihydrofolate reductase (Homo sapiens); assay: Inhibition of human chromosomal DHFR expressed in Escherichia coli BL21 using DHF as substrate assessed as remaining activity at 5 mM by spectrophotometry relative to control; outline: as §2
[7] = target: T1, Dihydrofolate reductase (Homo sapiens); assay: Inhibition of human chromosomal DHFR expressed in Escherichia coli BL21 using DHF as substrate assessed as remaining activity at 300 uM by spectrophotometry relative to control
[8] = target: T1, Dihydrofolate reductase (Homo sapiens); assay: Inhibition of human chromosomal DHFR expressed in Escherichia coli BL21 using DHF as substrate assessed as remaining activity at 2.5 mM by spectrophotometry relative to control; outline: as §2
[9] = Competitive inhibition of recombinant R67 DHFR expressed in Escherichia coli BL21 using DHF as substrate by Dixon plot analysis in the presence of 5 to 80 uM NADPH
Outline: (§4)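 Dixon method in 50 mM potassium phosphate pH 7.0, 10% DMSO. NADPH series: DHF fixed at 50 μM, NADPH at 5 or 80 μM, inhibitor over a range spanning Ki. DHF series: NADPH fixed at 50 μM. Reciprocal rates plotted against inhibitor concentration; Ki taken from the slope intersection; triplicates, mean ± SD.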

[10] = Competitive inhibition of recombinant R67 DHFR expressed in Escherichia coli BL21 using 25 to 164 uM DHF as substrate by Dixon plot analysis in the presence of 50 uM of NADPH; outline: as §4
[11] = tested on: Escherichia coli; assay: Antibacterial activity against Escherichia coli […] expressing […] up to 1 mM in presence of 50 ug/mL Trimethoprim; type: functional, organism-based
Outline: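 E. coli XL1-Blue expressing R67 DHFR grown in M9 minimal medium with 50 μg/mL TMP to block chromosomal DHFR; growth inhibition tested up to 1 mM (maximal concentration).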

[12] = Cytotoxicity against mouse 3T6 cells assessed as cell death at 200 uM after 72 hrs by MTT assay; type: cell-based; outline: as §3
[13] = target: T1, Dihydrofolate reductase (Homo sapiens); assay: Inhibition of human chromosomal DHFR expressed in Escherichia coli BL21 using DHF as substrate assessed as remaining activity at 400 uM by spectrophotometry relative to control
[14] = target: T1, Dihydrofolate reductase (Homo sapiens); assay: Inhibition of human chromosomal DHFR expressed in Escherichia coli BL21 using DHF as substrate assessed as remaining activity at 10 mM by spectrophotometry relative to control; outline: as §2

Row | Compound | inhibition [1] | IC50 [1] | Ki [1] | further results
1 | COc1ccc2cc(C(=O)O)ccc2c1 | inactive | – | – | –
2 | O=C(O)c1ccc2[nH]nnc2c1 | – | 8400 µM | 260 µM | Activity [2]: 69%
3 | O=C(O)c1ccc(OCCCCCOc2ccc(C(=O)O)cc2)cc1 | – | ≥ 1000 µM | – | Activity [3]: 100%; IC50 [4]: 34 µM
4 | Cc1nc2cc(C(=O)O)ccc2[nH]1 | inactive | – | – | –
5 | CO[C@@H]1[C@@H](OC(N)=O)[C@@H](O)[C@H](Oc2ccc3c(O)c(NC(=O)c4ccc(O)c(CC=C(C)C)c4)c(=O)oc3c2C)OC1(C)C [NOVOBIOCIN] | – | – | – | Ki [5]: 70 µM
6 | O=C(O)c1cc2nccnc2s1 | – | 2000 µM | 61 µM | Activity [6]: 37%
7 | CC(C)n1nnc2cc(C(=O)O)ccc21 | inactive | – | – | –
8 | Oc1nncc2ccccc12 [PHTHALAZINONE] | – | 17000 µM | 530 µM | Activity [2]: 97%
9 | c1ccc2[nH]c(-c3ccc(OCCCCCOc4ccc(-c5nc6ccccc6[nH]5)cc4)cc3)nc2c1 | – | ≥ 300 µM | – | IC50 [4]: 0.98 µM; Activity [7]: 110%
10 | Nc1c(/N=N/c2ccc(-c3ccc(/N=N/c4cc(S(=O)(=O)O)c5ccccc5c4N)cc3)cc2)cc(S(=O)(=O)O)c2ccccc12 [CONGO RED] | – | – | – | Ki [5]: 2 µM
11 | Nc1ccc2cc(C(=O)O)ccc2c1 | – | 1700 µM | 51 µM | Activity [8]: 14%
12 | O=C(O)c1ccc2[nH]c(-c3ccc(OCCCCCOc4ccc(-c5nc6cc(C(=O)O)ccc6[nH]5)cc4)cc3)nc2c1 | – | 64 µM | 2 µM | Ki [9]: 4.2 µM; Ki [10]: 9.7 µM; Activity [11]: inactive; Activity [12]: 40%; Activity [13]: 95%
13 | O=C(O)c1ccc2cc(O)ccc2c1 | – | 6100 µM | 190 µM | Activity [14]: 13%
14 | Nc1cc2ccccc2cc1C(=O)O | inactive | – | – | –
15 | COc1cc2c(OC)cccc2cc1C(=O)O | – | 1800 µM | 55 µM | Activity [6]: 14%
16 | O=C(O)c1ccc2c(c1)OCO2 | inactive | – | – | –
17 | O=C(O)c1ccc2[nH]c(-c3ccc(OCC(O)COc4ccc(-c5nc6cc(C(=O)O)ccc6[nH]5)cc4)cc3)nc2c1 | – | 130 µM | 4 µM | Activity [3]: 95%; Activity [11]: inactive; Activity [12]: 40%
18 | c1ccc2[nH]cnc2c1 | inactive | – | – | –
19 | O=C(O)c1ccc2[nH]cnc2c1 | – | 2600 µM | 80 µM | Activity [14]: 75%
